The values that follow come from ChEMBL document CHEMBL2069228, “Antidiabetic compounds from Sarracenia purpurea used traditionally by the Eeyou Istchee Cree First Nation” (J Nat Prod, 2012).

Assay [1] concerns the target T1, Glucose-6-phosphatase catalytic subunit 1 (Rattus norvegicus, UniProt P43428).
T1 sequence (P43428 whole entry): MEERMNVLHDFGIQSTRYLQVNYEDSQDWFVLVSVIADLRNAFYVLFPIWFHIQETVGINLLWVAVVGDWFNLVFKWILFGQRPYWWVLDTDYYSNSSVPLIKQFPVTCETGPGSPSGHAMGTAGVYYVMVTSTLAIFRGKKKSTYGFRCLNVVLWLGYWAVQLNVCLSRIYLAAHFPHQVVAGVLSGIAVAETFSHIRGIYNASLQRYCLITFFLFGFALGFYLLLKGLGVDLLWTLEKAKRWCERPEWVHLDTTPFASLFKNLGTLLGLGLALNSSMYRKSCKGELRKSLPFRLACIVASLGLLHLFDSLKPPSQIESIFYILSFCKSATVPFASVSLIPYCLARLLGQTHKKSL
Description: Inhibition of glucose-6-phosphatase enzymatic activity in rat […] cells using G6P substrate incubated for 18 hrs by colorimetric assay. The format is cell-based. In outline:
(§1)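 H4IIE rat hepatoma cells at 90% confluence were treated 18 h with compound (1–100 μM; 0.1% DMSO control, 100 nM insulin reference). Cells were lysed in 15 mM phosphate buffer pH 6.5 with 0.05% Triton and 1.3 mM phenol, and lysate was incubated with 200 mM glucose-6-phosphate for 40 min at 37 °C. Glucose formed was read by glucose oxidase colorimetry at 505 nm and normalised to protein.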

Assay [2] deals with C2C12. Description: Increase in glucose uptake in mouse C2C12 cells incubated for 18 hrs using [3H]-2-deoxy-D-glucose by liquid scintillation counting. The format is functional, cell-based. In a few lines:
(§2)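 Differentiated confluent C2C12 myotubes were held 18 h in DMEM with 2% horse serum containing compound (6.25–100 μM; 0.1% DMSO vehicle control). Cells were equilibrated 30 min at 37 °C in Krebs phosphate buffer pH 7.4 with 5 mM glucose, rinsed glucose-free, then given 10 μM 2-deoxy-D-glucose plus 1 μCi/mL [3H]-2-deoxyglucose for 10 min at 37 °C. Cells were lysed in 0.1 M NaOH and counted by scintillation.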

Assay [3] deals with C2C12. Nature of the assay: Increase in glucose uptake in mouse C2C12 cells incubated for 18 hrs using [3H]-2-deoxy-D-glucose by liquid scintillation counting relative to DMSO. Also on record: concentration or dose not given beside the values. The format is functional. In a few lines: as §2
In assay [4] the target is T2, Glucose-6-phosphatase catalytic subunit 1 (Rattus norvegicus) (UniProt P43428).
T2 sequence (whole entry): T1 sequence (P43428 whole entry)
Description: Inhibition of glucose-6-phosphatase enzymatic activity in rat […] cells at 50 uM using G6P substrate incubated for 18 hrs by colorimetric assay. The format is cell-based. In outline:
as §1

Setting [5] is: Mus musculus, C2C12, read-out: EC50.

Structures are written as SMILES.

Compound `O=C1C[C@H](O[C@@H]2O[C@H](CO)[C@@H](O)[C@H](O)[C@H]2O)CO1` [GOODYEROSIDE] displayed an IC50 in assay [1] of 391 µM. The EC50 in the assay on C2C12 [2] (setting [5]) amounted to 25.6 µM. For the same compound, the Efficacy in the assay with C2C12 [3] turned out to be 124%. In assay [4], this compound registered an inhibition of 19.6%.
In the case of `O=C(/C=C/c1ccc(O)c(O)c1)OC[C@H]1O[C@@H](Oc2c(-c3ccc(O)cc3)oc3cc(O)cc(O)c3c2=O)[C@H](O)[C@@H](O)[C@@H]1O`, the concentration for a half-maximal effect (EC50) in the assay with C2C12 [2] (setting [5]) stood at 13.8 µM. In addition, the Efficacy in the assay with C2C12 [3] stood at 188%.
Take `O=c1c(O[C@@H]2O[C@H](CO)[C@H](O)[C@H](O)[C@H]2O)c(-c2ccc(O)c(O)c2)oc2cc(O)cc(O)c12` [HYPEROSIDE]: the EC50 in the assay with C2C12 [2] (setting [5]) worked out at 60.5 µM. In addition, the Efficacy in the assay on C2C12 [3] is given as 211%.
The matching figures for `COc1cc(-c2oc3cc(O)cc(O)c3c(=O)c2O[C@@H]2O[C@H](CO)[C@@H](O)[C@H](O)[C@H]2O)ccc1O`: 18.5 µM and 150%.
The matching figures for `COC(=O)C1=CO[C@@H](O[C@H]2O[C@H](CO)[C@@H](O)[C@H](O)[C@H]2O)[C@@H]2[C@H](C)O[C@@H](OC)C[C@H]12`: 25.9 µM and 120%.
As to `O=C(/C=C/c1ccc(O)c(O)c1)OC[C@H]1O[C@@H](O[C@@H]2COC(=O)C2)[C@H](O)[C@@H](O)[C@@H]1O`, the midpoint of inhibition in assay [1], the IC50, lay at 13.9 µM. Moreover, the EC50 entry in the assay on C2C12 [2] (c2c12) is “Not Active”. For the same compound, the inhibition in assay [4] worked out at 44%.
